According to ChEMBL document CHEMBL1130012 (J Med Chem, 1997):

Experiments:
Rattus norvegicus [1] = species on record: Rattus norvegicus; assay: The Biodistribution of the antagonistic compound in male wistar rats, after 15 minutes of injection in the lung expressed as (body weight-corrected) uptake value; type: organism-based; conditions: in vivo, 0.25 h
Rattus norvegicus [2] = species on record: Rattus norvegicus; assay: The Biodistribution of the antagonistic compound in male wistar rats, after 15 minutes of injection in the trachea expressed as (body weight-corrected) uptake value; type: organism-based; conditions: in vivo, 0.25 h
Rattus norvegicus [3] = species on record: Rattus norvegicus; assay: The Biodistribution of the antagonistic compound in male wistar rats, after 15 minutes of injection in the liver expressed as (body weight-corrected) uptake value; type: organism-based; conditions: in vivo, 0.25 h
[4] = biological target: T1, Muscarinic acetylcholine receptor M2 (Rattus norvegicus, UniProt P10980); assay: Binding affinity towards rat Muscarinic acetylcholine receptor M2 was determined
T1 sequence (P10980 whole entry): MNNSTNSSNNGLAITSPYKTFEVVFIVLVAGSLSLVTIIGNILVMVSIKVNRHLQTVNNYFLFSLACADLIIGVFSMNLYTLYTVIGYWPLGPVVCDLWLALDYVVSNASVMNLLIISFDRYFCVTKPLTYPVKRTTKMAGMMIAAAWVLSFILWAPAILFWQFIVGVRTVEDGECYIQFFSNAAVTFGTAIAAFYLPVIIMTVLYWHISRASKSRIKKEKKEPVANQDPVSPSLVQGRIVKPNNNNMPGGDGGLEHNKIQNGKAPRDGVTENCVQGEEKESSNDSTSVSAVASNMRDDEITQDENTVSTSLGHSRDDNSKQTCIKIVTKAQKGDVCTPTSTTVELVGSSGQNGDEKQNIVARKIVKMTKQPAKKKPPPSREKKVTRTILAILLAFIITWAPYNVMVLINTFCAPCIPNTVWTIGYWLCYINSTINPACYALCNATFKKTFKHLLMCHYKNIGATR

[5] = biological target: T2, Muscarinic acetylcholine receptor M1 (Rattus norvegicus, UniProt P08482); assay: Binding affinity towards rat Muscarinic acetylcholine receptor M1 was determined
T2 sequence (P08482 whole entry): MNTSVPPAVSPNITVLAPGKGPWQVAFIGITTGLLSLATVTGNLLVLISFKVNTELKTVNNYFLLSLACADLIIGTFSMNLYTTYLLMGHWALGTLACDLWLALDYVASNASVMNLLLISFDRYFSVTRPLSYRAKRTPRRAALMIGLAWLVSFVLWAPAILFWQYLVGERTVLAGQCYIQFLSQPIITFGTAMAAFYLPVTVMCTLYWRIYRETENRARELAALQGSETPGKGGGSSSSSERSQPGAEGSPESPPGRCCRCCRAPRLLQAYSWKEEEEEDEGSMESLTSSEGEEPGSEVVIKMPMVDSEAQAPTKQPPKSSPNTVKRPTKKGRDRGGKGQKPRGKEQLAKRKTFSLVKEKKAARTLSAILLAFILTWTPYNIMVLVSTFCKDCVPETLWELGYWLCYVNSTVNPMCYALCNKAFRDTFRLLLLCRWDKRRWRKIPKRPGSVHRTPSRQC

Rattus norvegicus [6] = assay: The Biodistribution of the antagonistic compound along with pretreated atropine (2.5 mg/kg) in male wistar rats after 15 minutes of injection in the stomach expressed as (body weight-corrected) uptake value; type: organism-based; conditions: in vivo, 0.25 h
Procedure, shortened: (§1)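 Same protocol, except the pretreatment was saline containing atropine (0.5 mg/0.5 mL; 2.5 mg/kg) given i.v. 1 min before tail-vein injection of the radioligand (1.85-2.78 MBq in 0.4 mL saline) into pentobarbital-anaesthetized (60 mg/kg) male Wistar rats (240 g). Tissues removed at 15 min and counted ex vivo. Uptake is body-weight-corrected DAR = (cpm/g tissue)/(cpm injected/g body weight).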

Rattus norvegicus [7] = species on record: Rattus norvegicus; assay: The Biodistribution of the antagonistic compound in male wistar rats, after 15 minutes of injection in the kidney expressed as (body weight-corrected) uptake value; type: organism-based; conditions: in vivo, 0.25 h
Rattus norvegicus [8] = species on record: Rattus norvegicus; assay: The Biodistribution of the antagonistic compound in male wistar rats, after 15 minutes of injection in the stomach expressed as (body weight-corrected) uptake value; type: organism-based; conditions: in vivo, 0.25 h
Rattus norvegicus [9] = species on record: Rattus norvegicus; assay: The Biodistribution of the antagonistic compound in male wistar rats, after 15 minutes of injection in the submandibular gland expressed as (body weight-corrected) uptake value; type: organism-based; conditions: in vivo, 0.25 h
Rattus norvegicus [10] = species on record: Rattus norvegicus; assay: The Biodistribution of the antagonistic compound in male wistar rats, after 15 minutes of injection in the heart expressed as (body weight-corrected) uptake value; type: organism-based; conditions: in vivo, 0.25 h
Rattus norvegicus [11] = assay: The Biodistribution of the antagonistic compound along with pretreated atropine (2.5 mg/kg) in male wistar rats after 15 minutes of injection in the liver expressed as (body weight-corrected) uptake value; type: organism-based; conditions: in vivo, 0.25 h; procedure, shortened: as §1
Rattus norvegicus [12] = assay: The Biodistribution of the antagonistic compound along with pretreated atropine (2.5 mg/kg) in male wistar rats after 15 minutes of injection in the pancreas expressed as (body weight-corrected) uptake value; type: organism-based; conditions: in vivo, 0.25 h; procedure, shortened: as §1
Rattus norvegicus [13] = assay: The Biodistribution of the antagonistic compound along with pretreated atropine (2.5 mg/kg) in male wistar rats after 15 minutes of injection in the lung expressed as (body weight-corrected) uptake value; type: organism-based; conditions: in vivo, 0.25 h; procedure, shortened: as §1
Rattus norvegicus [14] = assay: The Biodistribution of the antagonistic compound along with pretreated atropine (2.5 mg/kg) in male wistar rats after 15 minutes of injection in the heart expressed as (body weight-corrected) uptake value; type: organism-based; conditions: in vivo, 0.25 h; procedure, shortened: as §1
Rattus norvegicus [15] = assay: The Biodistribution of the antagonistic compound along with pretreated atropine (2.5 mg/kg) in male wistar rats after 15 minutes of injection in the intestine expressed as (body weight-corrected) uptake value; type: organism-based; conditions: in vivo, 0.25 h; procedure, shortened: as §1
Rattus norvegicus [16] = species on record: Rattus norvegicus; assay: The Biodistribution of the antagonistic compound in male wistar rats, after 15 minutes of injection in the plasma expressed as (body weight-corrected) uptake value; type: organism-based; conditions: in vivo, 0.25 h
Rattus norvegicus [17] = species on record: Rattus norvegicus; assay: The Biodistribution of the antagonistic compound in male wistar rats, after 15 minutes of injection in the pancreas expressed as (body weight-corrected) uptake value; type: organism-based; conditions: in vivo, 0.25 h
Rattus norvegicus [18] = species on record: Rattus norvegicus; assay: The Biodistribution of the antagonistic compound in male wistar rats, after 15 minutes of injection in the testes expressed as (body weight-corrected) uptake value; type: organism-based, Testis; conditions: in vivo, 0.25 h
Rattus norvegicus [19] = assay: The Biodistribution of the antagonistic compound along with pretreated atropine (2.5 mg/kg) in male wistar rats after 15 minutes of injection in the spleen expressed as (body weight-corrected) uptake value; type: organism-based; conditions: in vivo, 0.25 h; procedure, shortened: as §1
Rattus norvegicus [20] = species on record: Rattus norvegicus; assay: The Biodistribution of the antagonistic compound in male wistar rats, after 15 minutes of injection in the spleen; type: organism-based; conditions: in vivo, 0.25 h
Rattus norvegicus [21] = assay: The Biodistribution of the antagonistic compound along with pretreated atropine (2.5 mg/kg) in male wistar rats after 15 minutes of injection in the plasma expressed as (body weight-corrected) uptake value; type: organism-based; conditions: in vivo, 0.25 h; procedure, shortened: as §1
Rattus norvegicus [22] = assay: The Biodistribution of the antagonistic compound along with pretreated atropine (2.5 mg/kg) in male wistar rats after 15 minutes of injection in the muscle expressed as (body weight-corrected) uptake value; type: organism-based, Muscle tissue; conditions: in vivo, 0.25 h; procedure, shortened: as §1
Rattus norvegicus [23] = species on record: Rattus norvegicus; assay: The Biodistribution of the antagonistic compound in male wistar rats, after 15 minutes of injection in the cerebellum expressed as (body weight-corrected) uptake value; Below limit of detection; type: organism-based; conditions: in vivo, 0.25 h
Rattus norvegicus [24] = species on record: Rattus norvegicus; assay: The Biodistribution of the antagonistic compound in male wistar rats, after 15 minutes of injection in the muscle expressed as (body weight-corrected) uptake value; type: organism-based, Muscle tissue; conditions: in vivo, 0.25 h
Rattus norvegicus [25] = assay: The Biodistribution of the antagonistic compound along with pretreated atropine (2.5 mg/kg) in male wistar rats after 15 minutes of injection in the submandibular gland expressed as (body weight-corrected) uptake value; type: organism-based; conditions: in vivo, 0.25 h; procedure, shortened: as §1
Rattus norvegicus [26] = species on record: Rattus norvegicus; assay: The Biodistribution of the antagonistic compound in male wistar rats, after 15 minutes of injection in the red blood cells expressed as (body weight-corrected) uptake value; Below limit of detection; type: organism-based; conditions: in vivo, 0.25 h
Rattus norvegicus [27] = assay: The Biodistribution of the antagonistic compound along with pretreated atropine (2.5 mg/kg) in male wistar rats after 15 minutes of injection in the cerebellum; Below limit of detection; type: organism-based; conditions: in vivo, 0.25 h; procedure, shortened: as §1
Rattus norvegicus [28] = assay: The Biodistribution of the antagonistic compound along with pretreated atropine (2.5 mg/kg) in male wistar rats after 15 minutes of injection in the testes expressed as (body weight-corrected) uptake value; type: organism-based, Testis; conditions: in vivo, 0.25 h; procedure, shortened: as §1
Rattus norvegicus [29] = assay: The Biodistribution of the antagonistic compound along with pretreated atropine (2.5 mg/kg) in male wistar rats after 15 minutes of injection in the cortex expressed as (body weight-corrected) uptake value; Below limit of detection; type: organism-based; conditions: in vivo, 0.25 h; procedure, shortened: as §1
Rattus norvegicus [30] = assay: The Biodistribution of the antagonistic compound along with pretreated atropine (2.5 mg/kg) in male wistar rats after 15 minutes of injection in the fat expressed as (body weight-corrected) uptake value; type: organism-based, Adipose tissue; conditions: in vivo, 0.25 h; procedure, shortened: as §1
Rattus norvegicus [31] = assay: The Biodistribution of the antagonistic compound along with pretreated atropine (2.5 mg/kg) in male wistar rats after 15 minutes of injection in the bladder; type: organism-based, Urinary bladder/Urine; conditions: in vivo, 0.25 h; procedure, shortened: as §1
Rattus norvegicus [32] = assay: The Biodistribution of the antagonistic compound along with pretreated atropine (2.5 mg/kg) in male wistar rats after 15 minutes of injection in the kidney expressed as (body weight-corrected) uptake value; type: organism-based; conditions: in vivo, 0.25 h; procedure, shortened: as §1
Rattus norvegicus [33] = species on record: Rattus norvegicus; assay: The Biodistribution of the antagonistic compound in male wistar rats, after 15 minutes of injection in the bladder expressed as (body weight-corrected) uptake value; type: organism-based, Urinary bladder/Urine; conditions: in vivo, 0.25 h
Rattus norvegicus [34] = assay: The Biodistribution of the antagonistic compound along with pretreated atropine (2.5 mg/kg) in male wistar rats after 15 minutes of injection in the red blood cells expressed as (body weight-corrected) uptake value; Below limit of detection; type: organism-based; conditions: in vivo, 0.25 h; procedure, shortened: as §1
Rattus norvegicus [35] = species on record: Rattus norvegicus; assay: The Biodistribution of the antagonistic compound in male wistar rats, after 15 minutes of injection in the cortex expressed as (body weight-corrected) uptake value; Below limit of detection; type: organism-based; conditions: in vivo, 0.25 h
[36] = biological target: T3, Muscarinic acetylcholine receptor M1 (Bos taurus, UniProt Q8WMX0); type: cell membranes, Brain, Membrane
T3 sequence (Q8WMX0 whole entry): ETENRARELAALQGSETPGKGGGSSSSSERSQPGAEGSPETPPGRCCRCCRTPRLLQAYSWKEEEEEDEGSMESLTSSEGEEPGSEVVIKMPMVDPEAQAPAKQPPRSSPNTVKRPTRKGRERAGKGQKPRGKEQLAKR

Rattus norvegicus [37] = species on record: Rattus norvegicus; assay: The Biodistribution of the antagonistic compound in male wistar rats, after 15 minutes of injection in the intestine expressed as (body weight-corrected) uptake value; type: organism-based; conditions: in vivo, 0.25 h
Rattus norvegicus [38] = assay: The Biodistribution of the antagonistic compound along with pretreated atropine (2.5 mg/kg) in male wistar rats after 15 minutes of injection in the trachea expressed as (body weight-corrected) uptake value; type: organism-based; conditions: in vivo, 0.25 h; procedure, shortened: as §1
Rattus norvegicus [39] = species on record: Rattus norvegicus; assay: The Biodistribution of the antagonistic compound in male wistar rats, after 15 minutes of injection in the fat; type: organism-based; conditions: in vivo, 0.25 h

## C[N+]1(C)CCC(OC(=O)[C@](O)(c2ccccc2)C2CCCCC2)CC1.[I-]
Rattus norvegicus [1]
  Uptake value: 1.03
Rattus norvegicus [2]
  Uptake value: 0.89
Rattus norvegicus [3]
  Uptake value: 5.42
[4]
  Ki: 210 pM
[5]
  Ki: 10 pM
Rattus norvegicus [6]
  Uptake value: 0.22
Rattus norvegicus [7]
  Uptake value: 2.75
Rattus norvegicus [8]
  Uptake value: 2.76
Rattus norvegicus [9]
  Uptake value: 2.64
Rattus norvegicus [10]
  Uptake value: 12.78
Rattus norvegicus [11]
  Uptake value: 9.41
Rattus norvegicus [12]
  Uptake value: 0.35
Rattus norvegicus [13]
  Uptake value: 0.11
Rattus norvegicus [14]
  Uptake value: 0.12
Rattus norvegicus [15]
  Uptake value: 0.97
Rattus norvegicus [16]
  Uptake value: 0.1
Rattus norvegicus [17]
  Uptake value: 2.85
Rattus norvegicus [18]
  Uptake value: 0.12
Rattus norvegicus [19]
  Uptake value: 0.12
Rattus norvegicus [20]
  Uptake value: 1.23
Rattus norvegicus [21]
  Uptake value: 0.19
Rattus norvegicus [22]
  Uptake value: 0.07
Rattus norvegicus [23]
  Uptake value: Not Active
Rattus norvegicus [24]
  Uptake value: 0.07
Rattus norvegicus [25]
  Uptake value: 0.23
Rattus norvegicus [26]
  Uptake value: Not Active
Rattus norvegicus [27]
  Uptake value: Not Active
Rattus norvegicus [28]
  Uptake value: 0.16
Rattus norvegicus [29]
  Uptake value: Not Active
Rattus norvegicus [30]
  Uptake value: 0.37
Rattus norvegicus [31]
  Uptake value: 5.92
Rattus norvegicus [32]
  Uptake value: 4.32
Rattus norvegicus [33]
  Uptake value: 4.68
Rattus norvegicus [34]
  Uptake value: Not Active
Rattus norvegicus [35]
  Uptake value: Not Active
[36]
  Ki: 20 pM
Rattus norvegicus [37]
  Uptake value: 6.08
Rattus norvegicus [38]
  Uptake value: 0.26
Rattus norvegicus [39]
  Uptake value: 0.1
